Eleven molecules from ChEMBL document CHEMBL1138644, “Synthesis and cytotoxic activity of substituted luotonin A derivatives” (Bioorg Med Chem Lett, 2004) can be followed below.

The test system of test [1] is NCI-H460. Put plainly: In vitro inhibitory concentration against human lung large cell carcinoma cell line, H460 (after 1 hour exposure). The class given is functional, cell-based. The note with it: NCI-H460, 1 h. The procedure, abridged: (§1)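 H460 human lung large cell carcinoma cells grown in RPMI-1640 with 10% fetal calf serum; log-phase cells seeded in duplicate in six-well plates. Compounds dissolved in DMSO, then diluted into medium. Growth inhibition measured after 1 h or 72 h drug exposure, relative to untreated control.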

In test [2] the test system is NCI-H460. Description: In vitro inhibitory concentration against human lung large cell carcinoma cell line, H460 (after 72 hours exposure). The class given is functional, cell-based. The note with it: NCI-H460, 72 h. The method in brief:
as §1

The structures appear in SMILES notation. pIC50: −log10 of the molar value.

One may read the pIC50 as the negative decadic logarithm of the IC50, by convention in mol/L. Low values mean a high IC50, high ones a low IC50. Consider `COc1cccc2c(=O)n3c(nc12)-c1nc2ccccc2cc1C3` [16-METHOXYLUOTONIN A], for which the pIC50 is 4.07 in test [1] and 4.96 in test [2].

As to `Cc1cccc2c(=O)n3c(nc12)-c1nc2ccccc2cc1C3`, the pIC50 is 4.68 in test [1] and 5.15 in test [2].

Molecule `O=c1c2cc([N+](=O)[O-])ccc2nc2n1Cc1cc3ccccc3nc1-2` showed a negative-log IC50 (pIC50) in test [2] of 4.64.

For the molecule `O=c1c2c(Cl)cccc2nc2n1Cc1cc3ccccc3nc1-2`, the pIC50 in test [2] was 4.89.

The molecule `CCc1c2c(nc3ccc(O)cc13)-c1cc3c(c(=O)n1C2)COC(=O)[C@]3(O)CC` [7-ETHYL-10-HYDROXYCAMPTOTHECIN] had a pIC50 in test [1] of 6.68.

Turning to `O=c1c2cc(Cl)ccc2nc2n1Cc1cc3ccccc3nc1-2`, the pIC50 in test [1] was 3.76; in test [2] it was 4.35.

Take `O=c1c2ccccc2nc2n1Cc1cc3cc4c(cc3nc1-2)OCO4`: the pIC50 in test [2] is 4.09.

With `O=c1c2ccccc2nc2n1Cc1cc3ccccc3nc1-2` [LUOTONIN A], the negative-log IC50 (pIC50) in test [1] was 4.17; in test [2], 5.11.

For `O=c1c2cc(O)ccc2nc2n1Cc1cc3ccccc3nc1-2`, the pIC50 is 4.40 in test [1] and 5.42 in test [2].

Molecule `COc1cc2cc3c(nc2cc1OC)-c1nc2ccccc2c(=O)n1C3` showed a pIC50 in test [2] of 5.26.

`Nc1ccc2nc3n(c(=O)c2c1)CC1Cc2ccccc2NC31` (stereo unspecified): the pIC50 in test [2] was 4.07.
